Test results published in ChEMBL document CHEMBL3593173, “Discovery of novel N-(5-(tert-butyl)isoxazol-3-yl)-N'-phenylurea analogs as potent FLT3 inhibitors and evaluation of their activity against acute myeloid leukemia in vitro and in vivo” (Bioorg Med Chem, 2015).
pIC50: −log10 of the molar value.

Tested on: MV4-11
Experiment: Cytotoxicity against human MV4-11 cells incubated for 72 hrs by MTT assay
Format: functional, cell-based
Details: MV4-11, 72 h
How it was run: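 Leukemia cells were grown with 10% FBS at 37 °C in 5% CO₂; MV4-11 was kept in IMDM. Cells were seeded at 1–4 × 10⁴ per well, and an equal volume of medium containing increasing inhibitor concentrations was added. MTT was added for 2–4 h, formazan was dissolved in DMSO, and OD was read at 570 nm to derive IC50.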

| Compound | pIC50 |
| --- | --- |
| C#Cc1ccc2nc(-c3ccc(NC(=O)Nc4cc(C(C)(C)C)on4)cc3)cn2c1 | 8.06 |
| CC(C)(C)c1cc(NC(=O)Nc2ccc(-c3nc4ccccc4o3)cc2)no1 | 7.08 |
| Cc1cccn2cc(-c3ccc(NC(=O)Nc4cc(C(C)(C)C)on4)cc3)nc12 | 6.60 |
| CC(C)(C)c1cc(NC(=O)Nc2ccc(-c3cn4c(n3)sc3cc(OCCN5CCOCC5)ccc34)cc2)no1 [QUIZARTINIB] | 9.17 |
| CC(C)(C)c1cc(NC(=O)Nc2ccc(-c3cn4cc(F)ccc4n3)cc2)no1 | 7.68 |
| CC(C)(C)c1cc(NC(=O)Nc2ccc(-c3cn4ccc(Br)cc4n3)cc2)no1 | 8.02 |
| CC(C)(C)c1cc(NC(=O)Nc2ccc(-c3cn4ccncc4n3)cc2)no1 | 7.35 |
